Assays:
[1] = tested on: MDA-MB-231; assay: Cytotoxicity against human MDA-MB-231 cells after 72 hrs by MTT assay; assay type: functional, cell-based; conditions: MDA-MB-231, 72 h
Method in brief: (§1)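 Cells were kept in RPMI-1640 or DMEM with 10% heat-inactivated FBS, penicillin–streptomycin, 2 mM glutamine and 10 mM HEPES at 37 °C, 5% CO2. They were trypsinized, seeded at 3 × 10³ per well and allowed 24 h before exposure to a range of concentrations for 72 h. MTT (5 mg/mL stock) was added for 4 h, absorbance read at 570 nm, and IC50 calculated.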

[2] = tested on: Mus musculus; assay: Acute toxicity against mouse at 2000 mg/kg, po administered as single dose; assay type: organism-based; set-up: dose 2000 mg/kg, route oral; conditions: in vivo
Method in brief: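 Mice received one oral dose, and the read-out was any sign of toxicity. The highest dose given without signs was recorded as the tolerated single oral dose.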

[3] = tested on: Bel-7402; assay: Cytotoxicity against human Bel7402 cells after 72 hrs by MTT assay; assay type: functional, cell-based; conditions: Bel-7402, 72 h; method in brief: as §1
[4] = tested on: SGC-7901; assay: Cytotoxicity against human SGC7901 cells after 72 hrs by MTT assay; assay type: functional, cell-based; conditions: SGC-7901, 72 h; method in brief: as §1
[5] = tested on: HepG2; assay: Cytotoxicity against human HepG2 cells after 72 hrs by MTT assay; assay type: functional, cell-based; conditions: HepG2, 72 h; method in brief: as §1
[6] = tested on: HT-29; assay: Cytotoxicity against human HT-29 cells after 72 hrs by MTT assay; assay type: functional, cell-based; conditions: HT-29, 72 h; method in brief: as §1
[7] = tested on: LoVo; assay: Cytotoxicity against human LoVo cells after 72 hrs by MTT assay; assay type: functional, cell-based; method in brief: as §1
[8] = tested on: OS-RC-2; assay: Cytotoxicity against human OS-RC2 cells after 72 hrs by MTT assay; assay type: functional, cell-based; conditions: OS-RC-2, 72 h; method in brief: as §1
[9] = tested on: A549; assay: Cytotoxicity against human A549 cells after 72 hrs by MTT assay; assay type: functional, cell-based; conditions: A549, 72 h; method in brief: as §1
[10] = tested on: NCI-H460; assay: Cytotoxicity against human NCI-H460 cells after 72 hrs by MTT assay; assay type: functional, cell-based; conditions: NCI-H460, 72 h; method in brief: as §1
[11] = tested on: Mus musculus; assay: Toxicity against mouse at 1460 mg/kg, po administered as single dose; assay type: organism-based; set-up: dose 1460 mg/kg, route oral; conditions: in vivo
Method in brief: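 Acute toxicity was tested in mice by a single oral dose, with doses up to 2000 mg/kg. Animals were watched for any sign of toxicity.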

| SMILES | IC50 [1] [µM] | Activity [2] | IC50 [3] [µM] | IC50 [4] [µM] | IC50 [5] [µM] | IC50 [6] [µM] | IC50 [7] [µM] | IC50 [8] [µM] | IC50 [9] [µM] | IC50 [10] [µM] | Activity [11] |
| --- | --- | --- | --- | --- | --- | --- | --- | --- | --- | --- | --- |
| O=C(Nc1ccc(-n2ncc3c(C(F)(F)F)cccc32)cc1)Nc1ccc(Cl)c(C(F)(F)F)c1 | 2 | Non-toxic | 16 | > 32 | 8 | 2.9 | 3 | > 32 | 3 | 1.6 |  |
| O=C(Nc1ccc(-n2ncc3c(Cl)cccc32)cc1)Nc1ccc(Cl)c(C(F)(F)F)c1 | 1.6 | Non-toxic | 2 | 4.6 | 1.9 | 4.6 | 3.6 | 3.1 | 3.1 | 1.3 |  |
| O=C(Nc1ccc(-n2ncc3c(Br)cccc32)cc1)Nc1ccc(Cl)c(C(F)(F)F)c1 | 7.7 |  | 1.3 | 16.6 | 2.5 | 4 | 1.7 | 9.9 | 2.3 | 1.3 |  |
| O=C(Nc1ccc(-n2ncc3c(F)cccc32)cc1)Nc1ccc(Cl)c(C(F)(F)F)c1 | 3.1 |  | 16 | 32 | 29.5 | 8.2 | 9.8 | 32 | 3.8 | 3.4 |  |
| Cc1cccc2c1cnn2-c1ccc(NC(=O)Nc2ccc(Cl)c(C(F)(F)F)c2)cc1 | 2.3 |  | 6.7 | 14.2 | 4 | 32 | 3.9 | 32 | 5.5 | 2.5 |  |
| O=C(Nc1ccc(-n2ncc3ccccc32)cc1)Nc1ccc(Cl)c(C(F)(F)F)c1 | 5 |  | 10.6 | > 32 | 8 | 18.2 | 8.7 | 32 | 9.9 | 5.5 |  |
| CNc1cccc2c1cnn2-c1ccc(NC(=O)Nc2ccc(Cl)c(C(F)(F)F)c2)cc1 | 3.6 |  | 5 | 6.9 | 3 | 5.9 | 6.3 | 10.6 | 4.9 | 2.6 |  |
| COc1cccc2c1cnn2-c1ccc(NC(=O)Nc2ccc(Cl)c(C(F)(F)F)c2)cc1 | 1.2 |  | 2.9 | 29.8 | 4 | > 32 | > 32 | 28.8 | 3.7 | 2.2 |  |
| O=C(Nc1ccc(-n2ncc3c(C(F)(F)F)cccc32)cc1)Nc1ccc(C(F)(F)F)cc1 | 2 | Non-toxic | 1 | 4 | 1 | 3.3 | 2.2 | 4 | 0.8 | 0.8 |  |
| O=C(Nc1ccc(-n2ncc3c(Cl)cccc32)cc1)Nc1ccc(C(F)(F)F)cc1 | 2.7 |  | 8 | 6 | 6.7 | 1 | 5.1 | 4.6 | 6 | 6.8 |  |
| O=C(Nc1ccc(-n2ncc3cnccc32)cc1)Nc1ccc(Cl)c(C(F)(F)F)c1 | 16 |  | 2.7 | 22.6 | 4 | 10.5 | 8 | > 32 | 3.4 | 1.4 |  |
| O=C(Nc1ccc(-n2ncc3ccncc32)cc1)Nc1ccc(Cl)c(C(F)(F)F)c1 | > 32 |  | 4 | > 32 | 16 | 29.5 | 7.1 | > 32 | 10.6 | 4.8 |  |
| O=C(Nc1ccc(-n2ncc3cccnc32)cc1)Nc1ccc(Cl)c(C(F)(F)F)c1 | > 32 |  | 20.9 | > 32 | > 32 | > 32 | 32 | > 32 | > 32 | 16.6 |  |
| CNC(=O)c1cc(Oc2ccc(NC(=O)Nc3ccc(Cl)c(C(F)(F)F)c3)cc2)ccn1 [SORAFENIB] | 2 |  | 5.8 | 6.9 | 4 | 4 | 3.3 | 16 | 4 | 3.9 | Non-toxic |

— ChEMBL document CHEMBL2346613, “Synthesis of indazole based diarylurea derivatives and their antiproliferative activity against tumor cell lines” (Bioorg Med Chem Lett, 2013)
